Reference: ChEMBL document CHEMBL2169809, “Identification of high-affinity P2Y₁₂ antagonists based on a phenylpyrazole glutamic acid piperazine backbone” (J Med Chem, 2012)

Key:
P2Y purinoceptor 12 = P2Y purinoceptor 12 (Homo sapiens, UniProt Q9H244); assay: Displacement of [33P]2-MeS-ADP from human recombinant P2Y12 receptor expressed in CHO cell membranes by scintillation counting method
Platelet [1] = assay: Inhibition of ADP-stimulated platelet aggregation in human platelet rich plasma by light transmission aggregometry based Born method; format: functional, cell-based
Platelet [2] = assay: Inhibition of ADP-stimulated platelet aggregation in human platelet rich plasma by 96-well format based turbidimetric method; format: functional
How it was run: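 Citrated (ACD-A) donor blood was spun at 150g for 15 min at room temperature to give PRP. PRP was adjusted with PPP to 3 × 10^8 platelets/mL. Compound, diluted in NaCl, was preincubated with hPRP for 5 min before ADP was added.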

P2Y purinoceptor 12, sequence (Q9H244 whole entry): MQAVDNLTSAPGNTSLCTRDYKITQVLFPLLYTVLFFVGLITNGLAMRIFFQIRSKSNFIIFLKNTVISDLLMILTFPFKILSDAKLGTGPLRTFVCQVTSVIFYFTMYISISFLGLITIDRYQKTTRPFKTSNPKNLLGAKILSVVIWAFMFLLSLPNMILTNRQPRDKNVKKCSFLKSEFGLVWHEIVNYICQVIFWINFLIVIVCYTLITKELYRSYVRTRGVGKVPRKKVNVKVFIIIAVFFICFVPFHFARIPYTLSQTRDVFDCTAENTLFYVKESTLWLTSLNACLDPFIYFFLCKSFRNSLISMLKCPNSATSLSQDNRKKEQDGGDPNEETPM

Row | Ki (P2Y purinoceptor 12) [nM] | IC50 (Platelet [1]) [nM] | IC50 (Platelet [2]) [nM] | Compound
1 | 23 | – | – | CCOC(=O)N1CCN(C(=O)[C@H](CCNS(C)(=O)=O)NC(=O)c2cc(OCC(=O)N3CCC[C@H]3C(=O)NC3CCC3)n(-c3ccccc3)n2)CC1
2 | 5 | 69 | 40 | CCOC(=O)N1CCN(C(=O)[C@H](CCc2nnn[nH]2)NC(=O)c2cc(OCC(=O)N3CCC[C@H]3C(=O)NC3CCC3)n(-c3ccccc3)n2)CC1
3 | – | 79 | 50 | CCCCOC(=O)N1CCN(C(=O)[C@H](CCc2nnn[nH]2)NC(=O)c2cc(OCC(=O)N3CCC[C@H]3C(=O)NC3CCC3)n(-c3ccccc3)n2)CC1
4 | 180 | – | 3770 | CCOC(=O)N1CCN(C(=O)[C@H](CCN)NC(=O)c2cc(OCC(=O)N3CCC[C@H]3C(=O)NC3CCC3)n(-c3ccccc3)n2)CC1
5 | 42 | – | 675 | CCOC(=O)N1CCN(C(=O)[C@H](CCNC(C)=O)NC(=O)c2cc(OCC(=O)N3CCC[C@H]3C(=O)NC3CCC3)n(-c3ccccc3)n2)CC1
6 | 23 | 120 | 210 | CCOC(=O)N1CCN(C(=O)[C@H](CCO)NC(=O)c2cc(OCC(=O)N3CCC[C@H]3C(=O)NC3CCC3)n(-c3ccccc3)n2)CC1
7 | 6.5 | 70 | 92 | CCCCOC(=O)N1CCN(C(=O)[C@H](CCCO)NC(=O)c2cc(OCC(=O)N3CCC[C@H]3C(=O)NC3CCC3)n(-c3ccccc3)n2)CC1
8 | 202 | – | 2400 | CCOC(=O)N1CCN(C(=O)[C@H](CCCCO)NC(=O)c2cc(OCC(=O)N3CCC[C@H]3C(=O)NC3CCC3)n(-c3ccccc3)n2)CC1
9 | 172 | – | 3610 | CCC[C@H](NC(=O)c1cc(OCC(=O)N2CCC[C@H]2C(=O)NC2CCC2)n(-c2ccccc2)n1)C(=O)N1CCN(C(=O)OCC)CC1
10 | 207 | – | > 5000 | CCOC(=O)N1CCN(C(=O)[C@H](CC(C)C)NC(=O)c2cc(OCC(=O)N3CCC[C@H]3C(=O)NC3CCC3)n(-c3ccccc3)n2)CC1
11 | 183 | – | 1900 | CCOC(=O)N1CCN(C(=O)[C@@H](NC(=O)c2cc(OCC(=O)N3CCC[C@H]3C(=O)NC3CCC3)n(-c3ccccc3)n2)C(C)C)CC1
12 | 111 | – | 2210 | CCOC(=O)N1CCN(C(=O)[C@H](C)NC(=O)c2cc(OCC(=O)N3CCC[C@H]3C(=O)NC3CCC3)n(-c3ccccc3)n2)CC1
13 | 3.1 | 30 | 21 | CCCOC(=O)N1CCN(C(=O)[C@H](CCC(=O)O)NC(=O)c2cc(OCC(=O)N3CCC[C@H]3C(=O)NC3CCC3)n(-c3ccccc3)n2)CC1
14 | 0.8 | 13 | 19 | CCCCOC(=O)N1CCN(C(=O)[C@H](CCC(=O)O)NC(=O)c2cc(OCC(=O)N3CCC[C@H]3C(=O)NC3CCC3)n(-c3ccccc3)n2)CC1
15 | 5 | – | 14 | O=C(O)CC[C@H](NC(=O)c1cc(OCC(=O)N2CCC[C@H]2C(=O)NC2CCC2)n(-c2ccccc2)n1)C(=O)N1CCN(C(=O)OC2CCC2)CC1
16 | 7.7 | – | 72 | CCOC(=O)N1CCN(C(=O)[C@H](CCC(=O)O)NC(=O)c2cc(OCC(=O)N3CCC[C@H]3C(=O)NC3CCC3)n(-c3ccccc3)n2)[C@H](C)C1
17 | 54 | – | 430 | CCOC(=O)N1CCN(C(=O)[C@H](CCC(=O)O)NC(=O)c2cc(OCC(=O)N3CCC[C@H]3C(=O)NC3CCC3)n(-c3ccccc3)n2)[C@@H](C)C1
18 | 80 | – | 1510 | CCOC(=O)N1CCN(C(=O)[C@H](CCC(=O)O)NC(=O)c2cc(OCC(=O)N3CCC[C@H]3C(=O)NC3CCC3)n(-c3ccccc3)n2)C[C@@H]1C
19 | 51 | – | 335 | CCOC(=O)N1CCN(C(=O)[C@H](CCC(=O)O)NC(=O)c2cc(OCC(=O)N3CCC[C@H]3C(=O)NC3CCC3)n(-c3ccccc3)n2)C[C@H]1C
20 | 48 | – | 1200 | CCOC(=O)N1CCN(C(=O)[C@H](CNS(C)(=O)=O)NC(=O)c2cc(OCC(=O)N3CCC[C@H]3C(=O)NC3CCC3)n(-c3ccccc3)n2)CC1
21 | 42 | – | 76 | CCOC(=O)N1CCN(C(=O)[C@H](CCC(=O)O)NC(=O)c2cc(OCC(=O)N3CC[C@H]3C(=O)NC3CCC3)n(-c3ccccc3)n2)CC1
22 | 238 | – | 3130 | CCOC(=O)N1CCN(C(=O)[C@H](CCC(=O)O)NC(=O)c2cc(OCC(=O)N3CCC(C(=O)NC4CCC4)C3)n(-c3ccccc3)n2)CC1 (some centres not stated)
23 | 613 | – | 2940 | CCOC(=O)N1CCN(C(=O)[C@H](CCC(=O)O)NC(=O)c2cc(OCC(=O)N3CC(C(=O)NC4CCC4)C3)n(-c3ccccc3)n2)CC1
24 | 536 | – | 1460 | CCOC(=O)N1CCN(C(=O)[C@H](CCC(=O)O)NC(=O)c2cc(OCC(=O)N3CCC[C@H]3C(=O)NC)n(-c3ccccc3)n2)CC1
25 | 303 | – | 475 | CCNC(=O)[C@@H]1CCCN1C(=O)COc1cc(C(=O)N[C@@H](CCC(=O)O)C(=O)N2CCN(C(=O)OCC)CC2)nn1-c1ccccc1
26 | 56 | – | – | CCOC(=O)N1CCN(C(=O)[C@H](CCC(=O)O)NC(=O)c2cc(OCC(=O)N3CCC[C@H]3C(=O)NC(C)C)n(-c3ccccc3)n2)CC1
27 | 105 | – | 13 | CCOC(=O)N1CCN(C(=O)[C@H](CCC(=O)O)NC(=O)c2cc(OCC(=O)N3CCC[C@H]3C(=O)NC3CC3)n(-c3ccccc3)n2)CC1
28 | 958 | – | – | CCOC(=O)N1CCN(C(=O)[C@H](CCC(=O)O)NC(=O)c2cc(OCC(=O)N3CCC[C@@H]3C(=O)NC3CC3)n(-c3ccccc3)n2)CC1
29 | 27 | – | 220 | CCOC(=O)N1CCN(C(=O)[C@H](CCC(=O)O)NC(=O)c2cc(OCC(=O)N3CCC[C@H]3C(=O)N(C)C3CCC3)n(-c3ccccc3)n2)CC1

Continued, compound first:

Row | Compound | Ki (P2Y purinoceptor 12) [nM] | IC50 (Platelet [1]) [nM] | IC50 (Platelet [2]) [nM]
30 | CCCCOC(=O)NC1CCN(C(=O)[C@H](CCC(=O)O)NC(=O)c2cc(OCC(=O)N3CCC[C@H]3C(=O)NC3CCC3)n(-c3ccccc3)n2)C1 (some centres not stated) | 82 | – | 1880
31 | CCCCOC(=O)N1CCC(NC(=O)[C@H](CCC(=O)O)NC(=O)c2cc(OCC(=O)N3CCC[C@H]3C(=O)NC3CCC3)n(-c3ccccc3)n2)C1 (some centres not stated) | 193 | – | > 5000
32 | COc1cccc(N2CCN(C(=O)[C@H](CCC(=O)O)NC(=O)c3cc(OCC(=O)N4CCC[C@H]4C(=O)NC4CCC4)n(-c4ccccc4)n3)CC2)c1 | 30 | – | 790
33 | O=C(O)CC[C@H](NC(=O)c1cc(OCC(=O)N2CCC[C@H]2C(=O)NC2CCC2)n(-c2ccccc2)n1)C(=O)N1CCC(C(=O)c2ccccc2)CC1 | 40 | – | 1330
34 | O=C(O)CC[C@H](NC(=O)c1cc(OCC(=O)N2CCC[C@H]2C(=O)NC2CCC2)n(-c2ccccc2)n1)C(=O)N1CCN(C(=O)c2ccccc2)CC1 | 130 | – | 1230
35 | O=C(O)CC[C@H](NC(=O)c1cc(OCC(=O)N2CCC[C@H]2C(=O)NC2CCC2)n(-c2ccccc2)n1)C(=O)N1CCN(C(=O)OCc2ccccc2)CC1 | 5.7 | – | 124
36 | O=C(O)CC[C@H](NC(=O)c1cc(OCC(=O)N2CCC[C@H]2C(=O)NC2CCC2)n(-c2ccccc2)n1)C(=O)N1CCN(C(=O)Oc2ccccc2)CC1 | 71 | – | 1080
37 | CCOC(=O)N1CCN(C(=O)[C@H](CCC(=O)O)NC(=O)c2cc(OCC(=O)N3CCC[C@H]3C(=O)N3CCCC3)n(-c3ccccc3)n2)CC1 | 219 | – | 600
38 | CCOC(=O)N1CCN(C(=O)[C@H](CCC(=O)O)NC(=O)c2cc(OCC(=O)N3CCC[C@H]3C(=O)N3CCCCC3)n(-c3ccccc3)n2)CC1 | 56 | 73 | 70
39 | CCOC(=O)N1CCN(C(=O)[C@H](CCC(=O)O)NC(=O)c2cc(OCC(=O)N3CCC[C@H]3c3nc(C)c[nH]3)n(-c3ccccc3)n2)CC1 | 56 | – | 380
40 | CCOC(=O)N1CCN(C(=O)[C@H](CCC(=O)O)NC(=O)c2cc(OCC(=O)N3CCC[C@H]3c3ccccc3)n(-c3ccccc3)n2)CC1 | 33 | – | –
41 | CCOC(=O)N1CCC(NC(=O)[C@H](CCC(=O)O)NC(=O)c2cc(OCC(=O)N3CCC[C@H]3C(=O)NC3CCC3)n(-c3ccccc3)n2)CC1 | > 5000 | – | > 5000
42 | CCCCOC(=O)NC1CCN(C(=O)[C@H](CCC(=O)O)NC(=O)c2cc(OCC(=O)N3CCC[C@H]3C(=O)NC3CCC3)n(-c3ccccc3)n2)CC1 | 22 | 120 | 55
43 | CCOC(=O)N1CCN(C(=O)[C@H](CCC(=O)O)NC(=O)c2cc(OCC(=O)N3CCCC3=O)n(-c3ccccc3)n2)CC1 | 173 | – | 900
44 | CCOC(=O)N1CCN(C(=O)[C@H](CCC(=O)O)NC(=O)c2cc(OCC(=O)N3CCC[C@H]3C(N)=O)n(-c3ccccc3)n2)CC1 | 283 | – | 3100
45 | CCOC(=O)N1CCN(C(=O)[C@H](CCC(=O)O)NC(=O)c2cc(OC(C)(C)C(=O)OCC)c3ccc(C)cc3n2)CC1 | 86 | – | 2600
46 | CCOC(=O)N1CCN(C(=O)[C@H](CCC(=O)O)NC(=O)c2cc(OCC(=O)C3CCC3)n(-c3ccccc3)n2)CC1 | 574 | – | 7410
47 | CCOC(=O)N1CCN(C(=O)[C@H](CCC(=O)O)NC(=O)c2cc(OCC(N)=O)n(-c3ccccc3)n2)CC1 | 2720 | – | 9050
48 | CCOC(=O)N1CCN(C(=O)[C@H](CCC(=O)O)NC(=O)c2cc(OCC(=O)N(CC)CC)n(-c3ccccc3)n2)CC1 | > 5000 | – | > 10000
49 | CCOC(=O)N1CCN(C(=O)[C@H](CCC(=O)O)NC(=O)c2cc(OCC(=O)N3CC[C@@H](O)C3)n(-c3ccccc3)n2)CC1 | 459 | – | 1370
50 | CCOC(=O)N1CCN(C(=O)[C@H](CCC(=O)O)NC(=O)c2cc(=O)n(-c3ccccc3)[nH]2)CC1 | > 5000 | – | > 10000
51 | CNc1cc2[nH]c(=O)n(-c3ccc(NC(=O)NS(=O)(=O)c4ccc(Cl)s4)cc3)c(=O)c2cc1F [ELINOGREL] | 23 | – | 2810
52 | CCCSc1nc(N[C@@H]2C[C@H]2c2ccc(F)c(F)c2)c2nnn([C@@H]3C[C@H](OCCO)[C@@H](O)[C@H]3O)c2n1 [TICAGRELOR] | 14 | – | 1830
